Test results as given in ChEMBL document CHEMBL4732105, “First orally bioavailable prodrug of proteolysis targeting chimera (PROTAC) degrades cyclin-dependent kinases 2/4/6 in vivo” (Eur J Med Chem, 2021).

Key:
B16-F10 [1] = assay: Induction of cell cycle arrest in mouse B16-F10 cells assessed as accumulation at G1 phase at 25 uM incubated for 48 hrs by propidium iodide staining based flow cytometry (reference value: 52.59%); assay type: functional
B16-F10 [2] = assay: Induction of apoptosis in mouse B16F10 cells assessed as necrotic cells at 250 nM incubated for 48 hrs by Annexin V-FITC/PI staining based flow cytometry (reference value: 0.21%); assay type: functional
B16-F10 [3] = assay: Cytotoxicity against mouse B16F10 cells assessed as reduction in cell viability after 72 hrs by MTT assay; assay type: functional, cell-based; conditions: B16-F10, 72 h
Procedure, shortened: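 Cells exposed to compound for 72 h and viability read by MTT; IC50 from three independent experiments.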

Compound: CN(C)C(=O)c1cc2cnc(Nc3ccc(C(=O)NCCCCCCNc4cccc5c4C(=O)N(C4CCC(=O)NC4=O)C5=O)cc3)nc2n1C1CCCC1 (stereo not drawn)
- Activity (B16-F10 [1]): 49.67%
- Activity (B16-F10 [2]): 0.14%
- IC50 (B16-F10 [3]): 97.6 nM
